Test results taken from ChEMBL document CHEMBL3997808 (J Med Chem, 2017).

What was measured:
[1] = (§1) Displacement of (14-(2-{[3-({2-{[4-(cyanomethyl)phenyl]amino}-6-[(5-cyclopropyl-1H-pyrazol-3-yl)-amino]-4-pyrimidinyl}amino)propyl]amino}-2-oxoethyl)-16,16,18,18-tetramethyl-6,7,7a,8a,9,10,16,18-octahydrobenzo[2'',3'']indolizino-[8'',7'':5',6']pyrano[3',2':3,4]pyrido[1,2-a]indol-5-ium-2-sulfonate from monkey RIP1 (1 to 379 residues) expressed in baculovirus infected insect cells measured for 50 mins by fluorescence polarization assay; design: species or system Macaca mulatta
How it was run: (§2)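 Competitive FP binding assay in which test compounds displace a fluorescently labeled ATP-competitive ligand from RIP1.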

[2] = test system: Mus musculus; test: Protection against TNF-induced lethal shock in mouse assessed as reduction in body temperature loss at 50 mg/kg, po pretreated for 15 mins followed by TNF-stimulation measured after 6 hrs relative to control; assay type: functional; design: scale not given: the % may be the effect or the level left
[3] = test system: Mus musculus; test: Protection against TNF/zVAD-induced lethal shock in mouse assessed as reduction in body temperature loss at 50 mg/kg, po pretreated for 15 mins followed by TNF/zVAD-stimulation measured after 3 hrs relative to control; assay type: functional; design: scale not given: the % may be the effect or the level left
[4] = test system: Mus musculus; test: Protection against TNF/zVAD-induced lethal shock in mouse assessed as reduction in body temperature loss at 3 mg/kg, po pretreated for 15 mins followed by TNF/zVAD-stimulation measured after 3 hrs relative to control; assay type: functional; design: scale not given: the % may be the effect or the level left
[5] = as §1, with “mini pig” for “monkey”, “375” for “379”; design: species or system Sus scrofa; how it was run: as §2
[6] = as §1, with “rat” for “monkey”, “377” for “379”; how it was run: as §2
[7] = Inhibition of RIP1 in cynomolgus monkey whole blood assessed as reduction in TNFalpha/[…]/zVAD FMK/SMAC mimetic RMT 5265-IL-1beta production after 6 hrs by sandwich ELISA; conditions: Macaca fascicularis
How it was run: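 Heparinized venous cynomolgus whole blood was stimulated with stocks of TNF (200 ng/mL), QVD-OPh or zVAD.fmk (400 μM) and RMT 5265 (20 μM), with stock values as printed. Compound was a 5-fold dilution series, top 5 μM, in RPMI/1% FBS/1% DMSO. Incubation was 6 h at 37 °C, 5% CO2, then PBS dilution and centrifugation. Supernatant IL-1β was read by sandwich ELISA.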

[8] = test system: Mus musculus; test: Protection against TNF/zVAD-induced lethal shock in mouse assessed as reduction in body temperature loss at 10 mg/kg, po pretreated for 15 mins followed by TNF/zVAD-stimulation measured after 3 hrs relative to control; assay type: functional; design: scale not given: the % may be the effect or the level left
[9] = test system: Mus musculus; test: Protection against TNF-induced lethal shock in mouse assessed as reduction in body temperature loss at 10 mg/kg, po pretreated for 15 mins followed by TNF-stimulation measured after 6 hrs relative to control; assay type: functional; design: scale not given: the % may be the effect or the level left
[10] = target: T1, Receptor-interacting serine/threonine-protein kinase 1 (Homo sapiens) (UniProt Q13546)
T1 sequence (whole entry): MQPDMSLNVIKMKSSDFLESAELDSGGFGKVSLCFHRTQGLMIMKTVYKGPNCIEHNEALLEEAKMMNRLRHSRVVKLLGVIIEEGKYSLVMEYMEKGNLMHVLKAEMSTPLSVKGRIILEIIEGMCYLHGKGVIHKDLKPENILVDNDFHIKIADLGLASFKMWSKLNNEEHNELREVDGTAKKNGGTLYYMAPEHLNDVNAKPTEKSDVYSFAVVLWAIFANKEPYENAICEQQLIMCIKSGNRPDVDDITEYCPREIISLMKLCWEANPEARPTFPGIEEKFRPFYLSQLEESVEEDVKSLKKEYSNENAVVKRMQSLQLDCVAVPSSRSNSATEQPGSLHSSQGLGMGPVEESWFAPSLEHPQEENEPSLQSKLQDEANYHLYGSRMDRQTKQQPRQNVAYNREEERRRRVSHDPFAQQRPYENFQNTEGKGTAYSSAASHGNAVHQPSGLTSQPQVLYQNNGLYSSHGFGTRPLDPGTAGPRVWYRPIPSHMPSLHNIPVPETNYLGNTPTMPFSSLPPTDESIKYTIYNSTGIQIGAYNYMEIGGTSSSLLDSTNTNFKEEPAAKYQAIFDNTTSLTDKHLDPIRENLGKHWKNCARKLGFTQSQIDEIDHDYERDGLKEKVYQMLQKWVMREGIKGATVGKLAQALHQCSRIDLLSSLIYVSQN

[11] = as §1, with “rabbit” for “monkey”, “371” for “379”; design: species or system Oryctolagus cuniculus; how it was run: as §2
[12] = test system: Mus musculus; test: In vivo inhibition of RIP1 in po dosed mouse model of TNF-induced lethal shock assessed as plasma concentration required for reduction in body temperature loss pretreated for 15 mins followed by TNF-stimulation measured after 6 hrs; assay type: functional, organism-based
[13] = test system: Mus musculus; test: In vivo inhibition of RIP1 in po dosed mouse model of TNF/zVAD-induced lethal shock assessed as plasma concentration required for reduction in body temperature loss pretreated for 15 mins followed by TNF-stimulation measured after 3 hrs; assay type: functional, organism-based
[14] = test system: Mus musculus; test: Protection against TNF-induced lethal shock in mouse assessed as reduction in body temperature loss at 3 mg/kg, po pretreated for 15 mins followed by TNF-stimulation measured after 6 hrs relative to control; assay type: functional; design: scale not given: the % may be the effect or the level left
[15] = as §1, with “dog” for “monkey”, “373” for “379”; design: species or system Canis lupus familiaris; how it was run: as §2

SMILES: CN1C(=O)[C@@H](NC(=O)c2n[nH]c(Cc3ccccc3)n2)COc2ccccc21 [GSK2982772]
- IC50 [1]: 20 nM
- Activity [2]: 87%
- Activity [3]: 93%
- Activity [4]: 13%
- IC50 [5]: > 10000 nM
- IC50 [6]: 2000 nM
- IC50 [7]: 4 nM
- Activity [8]: 63%
- Activity [9]: 80%
- T1/2 [10]: 1.87 h
- IC50 [11]: 790 nM
- IC50 [12]: 1000 nM
- IC50 [13]: 3200 nM
- Activity [14]: 68%
- IC50 [15]: 5000 nM
